The subject of assay [1] is HCT-116. In words: Antitumour activity against human HCT116 cells xenografted in nude mouse assessed as tumour growth inhibition at 10 mg/kg, ig administered every 3 days for 3 weeks and measured after 3 weeks relative to control. Type of assay: functional. Particulars: HCT-116, po, read-out: TGI. In outline: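 HCT-116 cells (5 × 10^6 per animal) injected into right flank of nude mice; at ~100 mm³ tumours, randomized into groups of 6. Dosed 10 mg/kg in 5% CMC-Na intragastrically every three days for three weeks; vehicle control 5% CMC-Na. Body weight and tumour size recorded every three days, volume = 0.5 × length × width²; tumours excised and weighed at end. Mean ± SD.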

Assay [2] has as its system A549. As to the kind of experiment: Antiproliferative activity against human A549 cells assessed as reduction in cell viability after 48 hrs by MTT assay. Type of assay: functional, cell-based. Particulars: A549, 48 h.
Assay [3] concerns Huh-7. In words: Antiproliferative activity against human HuH7 cells assessed as reduction in cell viability after 48 hrs by MTT assay. It is filed as functional, cell-based. Particulars: Huh-7, 48 h. On the technique in general: Tetrazolium assays rely on reduction of a dye to a coloured formazan, in cell work by metabolically active cells.
Assay [4] concerns HL-60. As to the kind of experiment: Antiproliferative activity against human HL60 cells assessed as reduction in cell viability after 48 hrs by MTT assay. It is filed as functional, cell-based. Particulars: HL-60, 48 h.
Assay [5] deals with Phosphatidylinositol 4,5-bisphosphate 3-kinase catalytic subunit alpha isoform (Homo sapiens, UniProt P42336). As to the kind of experiment: Inhibition of PI3Kalpha (unknown origin) using diC8-PI(4,5)P2 as substrate incubated for 3 hrs in presence of ATP by fluorescence polarization assay. An outline of the steps: (§1)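 Fluorescence polarization competition assay, 10 μL reactions at pH 7: 2.5 mM MgCl₂, 5 mM HEPES, ATP, 10 mM DTT, 50 ng PI3K isoform, diC8-PI(4,5)P2 substrate. After 3 h at room temperature, reactions were chelator-quenched. Phosphoinositide binding protein and fluorophore-labelled tracer were added, then 1 h dark equilibration and polarization read.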
Sequence of Phosphatidylinositol 4,5-bisphosphate 3-kinase catalytic subunit alpha isoform (P42336 whole entry, canonical isoform): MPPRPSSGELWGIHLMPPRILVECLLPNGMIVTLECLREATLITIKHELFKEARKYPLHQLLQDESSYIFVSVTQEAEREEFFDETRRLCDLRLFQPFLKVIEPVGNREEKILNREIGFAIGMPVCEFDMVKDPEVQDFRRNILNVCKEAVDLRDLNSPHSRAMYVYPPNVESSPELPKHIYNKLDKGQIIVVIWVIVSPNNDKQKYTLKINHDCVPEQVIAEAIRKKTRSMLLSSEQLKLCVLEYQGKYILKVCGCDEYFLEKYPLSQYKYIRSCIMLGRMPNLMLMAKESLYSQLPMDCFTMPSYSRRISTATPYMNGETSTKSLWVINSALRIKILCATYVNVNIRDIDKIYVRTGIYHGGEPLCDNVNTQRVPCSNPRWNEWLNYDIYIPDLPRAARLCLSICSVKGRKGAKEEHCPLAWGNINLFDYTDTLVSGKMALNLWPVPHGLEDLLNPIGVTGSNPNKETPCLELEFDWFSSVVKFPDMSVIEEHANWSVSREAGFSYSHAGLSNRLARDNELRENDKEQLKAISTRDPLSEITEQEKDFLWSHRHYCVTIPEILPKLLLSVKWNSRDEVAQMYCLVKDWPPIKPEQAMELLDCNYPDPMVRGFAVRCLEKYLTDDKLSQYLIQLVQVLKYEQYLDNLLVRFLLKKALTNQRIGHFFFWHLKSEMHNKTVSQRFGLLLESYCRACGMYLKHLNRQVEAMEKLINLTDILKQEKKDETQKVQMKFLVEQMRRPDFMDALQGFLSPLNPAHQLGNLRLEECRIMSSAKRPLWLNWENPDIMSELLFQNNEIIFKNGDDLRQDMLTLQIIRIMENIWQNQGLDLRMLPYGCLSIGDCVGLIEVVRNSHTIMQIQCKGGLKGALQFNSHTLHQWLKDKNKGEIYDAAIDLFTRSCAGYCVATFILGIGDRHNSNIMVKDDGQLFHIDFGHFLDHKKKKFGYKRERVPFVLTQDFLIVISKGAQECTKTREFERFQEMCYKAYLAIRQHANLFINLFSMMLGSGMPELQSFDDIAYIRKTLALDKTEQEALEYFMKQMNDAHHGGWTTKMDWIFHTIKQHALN
Background: Polarisation of emitted light reports the rotation of a fluorescent probe.

In assay [6] the target is Phosphatidylinositol 4,5-bisphosphate 3-kinase catalytic subunit beta isoform (Homo sapiens, UniProt P42338). As to the kind of experiment: Inhibition of PI3Kbeta (unknown origin) using diC8-PI(4,5)P2 as substrate incubated for 3 hrs in presence of ATP by fluorescence polarization assay. In outline: as §1
Sequence of Phosphatidylinositol 4,5-bisphosphate 3-kinase catalytic subunit beta isoform (P42338 whole entry, canonical isoform): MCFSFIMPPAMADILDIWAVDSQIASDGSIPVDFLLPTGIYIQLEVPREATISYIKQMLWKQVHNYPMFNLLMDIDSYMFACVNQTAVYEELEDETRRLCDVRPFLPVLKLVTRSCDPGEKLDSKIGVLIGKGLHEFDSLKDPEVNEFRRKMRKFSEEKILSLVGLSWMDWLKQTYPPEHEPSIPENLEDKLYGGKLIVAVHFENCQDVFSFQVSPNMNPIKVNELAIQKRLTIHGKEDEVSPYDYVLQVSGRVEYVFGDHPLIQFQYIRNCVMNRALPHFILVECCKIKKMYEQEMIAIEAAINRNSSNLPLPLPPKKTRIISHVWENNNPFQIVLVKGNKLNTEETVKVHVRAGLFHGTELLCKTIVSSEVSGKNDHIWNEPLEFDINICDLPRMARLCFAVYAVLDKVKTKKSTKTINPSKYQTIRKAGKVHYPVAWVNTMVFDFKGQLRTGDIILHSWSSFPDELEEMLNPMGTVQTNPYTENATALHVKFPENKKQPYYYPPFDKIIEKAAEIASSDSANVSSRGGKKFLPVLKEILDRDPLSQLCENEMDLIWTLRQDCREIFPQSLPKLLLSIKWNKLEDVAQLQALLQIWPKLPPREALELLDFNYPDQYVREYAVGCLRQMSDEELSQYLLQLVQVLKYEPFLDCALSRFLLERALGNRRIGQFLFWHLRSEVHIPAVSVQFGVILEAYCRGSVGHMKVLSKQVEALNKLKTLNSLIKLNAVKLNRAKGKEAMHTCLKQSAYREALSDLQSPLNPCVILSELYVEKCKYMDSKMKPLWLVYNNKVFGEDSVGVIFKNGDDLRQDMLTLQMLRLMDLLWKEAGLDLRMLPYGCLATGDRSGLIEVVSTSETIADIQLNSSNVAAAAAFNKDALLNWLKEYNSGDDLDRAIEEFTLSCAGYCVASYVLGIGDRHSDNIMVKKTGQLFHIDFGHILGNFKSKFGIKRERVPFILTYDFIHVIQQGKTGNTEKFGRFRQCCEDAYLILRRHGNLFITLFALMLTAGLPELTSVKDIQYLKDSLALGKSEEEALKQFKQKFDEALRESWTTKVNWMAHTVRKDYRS
Assay [7] deals with Phosphatidylinositol 4,5-bisphosphate 3-kinase catalytic subunit gamma isoform (Homo sapiens, UniProt P48736). In words: Inhibition of PI3Kgamma (unknown origin) using diC8-PI(4,5)P2 as substrate incubated for 3 hrs in presence of ATP by fluorescence polarization assay. An outline of the steps: as §1
Sequence of Phosphatidylinositol 4,5-bisphosphate 3-kinase catalytic subunit gamma isoform (P48736 whole entry, canonical isoform): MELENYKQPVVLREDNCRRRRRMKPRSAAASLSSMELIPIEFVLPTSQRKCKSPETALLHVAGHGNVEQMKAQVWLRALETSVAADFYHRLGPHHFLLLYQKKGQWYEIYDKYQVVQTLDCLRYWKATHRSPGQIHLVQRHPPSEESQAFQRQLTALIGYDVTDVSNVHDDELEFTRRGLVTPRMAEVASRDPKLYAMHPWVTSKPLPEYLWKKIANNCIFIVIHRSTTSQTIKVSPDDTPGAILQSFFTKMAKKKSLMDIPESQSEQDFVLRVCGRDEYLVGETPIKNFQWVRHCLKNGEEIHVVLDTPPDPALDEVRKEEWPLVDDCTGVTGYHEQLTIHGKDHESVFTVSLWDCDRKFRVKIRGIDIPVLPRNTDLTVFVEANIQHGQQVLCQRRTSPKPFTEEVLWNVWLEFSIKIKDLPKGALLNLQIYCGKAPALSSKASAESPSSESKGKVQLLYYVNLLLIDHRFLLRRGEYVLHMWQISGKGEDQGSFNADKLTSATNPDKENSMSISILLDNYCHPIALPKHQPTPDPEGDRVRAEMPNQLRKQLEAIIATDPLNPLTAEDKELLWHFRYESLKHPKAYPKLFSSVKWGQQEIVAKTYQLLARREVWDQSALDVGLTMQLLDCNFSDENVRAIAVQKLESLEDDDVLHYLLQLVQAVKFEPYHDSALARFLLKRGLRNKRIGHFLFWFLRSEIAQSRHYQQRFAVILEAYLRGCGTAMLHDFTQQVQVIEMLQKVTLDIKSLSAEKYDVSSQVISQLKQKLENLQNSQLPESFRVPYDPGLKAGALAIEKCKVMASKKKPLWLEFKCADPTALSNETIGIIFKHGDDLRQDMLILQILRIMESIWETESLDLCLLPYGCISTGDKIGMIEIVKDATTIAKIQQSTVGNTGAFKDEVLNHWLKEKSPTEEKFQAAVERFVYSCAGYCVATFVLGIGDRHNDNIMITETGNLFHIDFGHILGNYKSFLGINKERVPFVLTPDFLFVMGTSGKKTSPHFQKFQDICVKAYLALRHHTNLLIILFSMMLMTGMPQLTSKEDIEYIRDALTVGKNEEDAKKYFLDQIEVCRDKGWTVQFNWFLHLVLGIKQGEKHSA
Assay [8] addresses Serine/threonine-protein kinase mTOR (Homo sapiens, UniProt P42345). In words: Inhibition of mTOR (unknown origin).
The subject of assay [9] is HCT-116. As to the kind of experiment: Cell cycle arrest in human HCT116 cells assessed as accumulation at S phase at 0.25 uM measured after 24 hrs by propidium iodide staining based flow cytometry analysis (reference value: 50.12 %). Type of assay: functional.
For assay [10], the system named is HCT-116. As to the kind of experiment: Cell cycle arrest in human HCT116 cells assessed as accumulation at S phase at 0.5 uM measured after 24 hrs by propidium iodide staining based flow cytometry analysis (reference value: 50.12 %). Type of assay: functional. (Flow cytometry measures light scatter and fluorescence of single cells or particles in a stream.)
Assay [11] has as its system HCT-116. In words: Cell cycle arrest in human HCT116 cells assessed as accumulation at G1 phase at 1 uM measured after 24 hrs by propidium iodide staining based flow cytometry analysis (reference value: 42.01 %). Type of assay: functional.
Assay [12] relates to HCT-116. As to the kind of experiment: Cell cycle arrest in human HCT116 cells assessed as accumulation at G2 phase at 1 uM measured after 24 hrs by propidium iodide staining based flow cytometry analysis (reference value: 7.86 %). It is filed as functional.
The test system of assay [13] is HCT-116. As to the kind of experiment: Induction of apoptosis in human HCT116 cells assessed as viable cells at 0.25 uM measured after 24 hrs by annexin-v-FITC/propidium iodide staining based FACScan flow cytometry analysis (reference value: 78.5 %). It is filed as functional. Particulars: HCT-116, 24 h, read-out: Activity.
The test system of assay [14] is HCT-116. As to the kind of experiment: Induction of apoptosis in human HCT116 cells assessed as late apoptotic cells at 0.25 uM measured after 24 hrs by annexin-v-FITC/propidium iodide staining based FACScan flow cytometry analysis (reference value: 9.61 %). Type of assay: functional.
In assay [15] the test system is HCT-116. In words: Induction of apoptosis in human HCT116 cells assessed as early apoptotic cells at 0.5 uM measured after 24 hrs by annexin-v-FITC/propidium iodide staining based FACScan flow cytometry analysis (reference value: 10.0 %). Type of assay: functional.
Assay [16] concerns HCT-116. As to the kind of experiment: Induction of apoptosis in human HCT116 cells assessed as late apoptotic cells at 0.5 uM measured after 24 hrs by annexin-v-FITC/propidium iodide staining based FACScan flow cytometry analysis (reference value: 9.61 %). Type of assay: functional.
For assay [17], the system named is HCT-116. In words: Induction of apoptosis in human HCT116 cells assessed as early apoptotic cells at 1 uM measured after 24 hrs by annexin-v-FITC/propidium iodide staining based FACScan flow cytometry analysis (reference value: 10.0 %). It is filed as functional.
Assay [18] concerns HCT-116. In words: Induction of apoptosis in human HCT116 cells assessed as upregulation of BAX expression measured after 24 hrs by Western blot analysis. It is filed as functional, cell-based. An outline of the steps:
(§2)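 HCT-116 cells treated at 0.25, 0.5 and 1 μM for 24 h, lysed in RIPA buffer with PMSF. Proteins separated by SDS-PAGE (8% or 10%), transferred to PVDF and probed with primary antibodies and HRP secondaries. β-actin served as internal control; bands quantified as bar graphs.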

The subject of assay [19] is HCT-116. As to the kind of experiment: Induction of apoptosis in human HCT116 cells assessed as decrease in Bcl-2 protein level measured after 24 hrs by Western blot analysis. It is filed as functional, cell-based. In outline: as §2

By IC50 is commonly meant the concentration at which inhibition is half-maximal.

As for `O=c1oc2ccccc2c2nn(CN3CCN(S(=O)(=O)c4ccc(Cl)c([N+](=O)[O-])c4)CC3)cc12`, the inhibition in vivo at 10 mg/kg in assay [1] amounted to 66.4%. Moreover, the IC50 is 0.06 µM in assay [2]; 0.09 µM in [3]; 0.06 µM in assay [4]; 0.009 µM in [5]; 0.12 µM in assay [6]; 0.081 µM in assay [7]. The compound further displayed an IC50 in [8] of 9.38 µM. The Activity in [9] was 42.4%; in assay [10], 39.53%; in assay [11] it was 58.13%; in [12] it was 8.09%; in [14], 21%; in assay [15], 17.1%. The Activity in [16] is 30.8%; in assay [17], 25.5%; in assay [18], “Dose-dependent effect”; in assay [19], “Dose-dependent effect”. Further, the viability at 0.25 µM in assay [13] worked out at 56%.

These data come from ChEMBL document CHEMBL4359902, “Development of novel chromeno[4,3-c]pyrazol-4(2H)-one derivates bearing sulfonylpiperazine as antitumor inhibitors targeting PI3Kα” (Eur J Med Chem, 2019).
